Sampled rows, rich in hits. Any-hit rate of the full collection: about 1.1%.
thrombin 1536: inhibitors of human thrombin | P00734 | alpha-thrombin, Boc-VPR-AMC fluorogenic substrate cleavage | inhibition, % at 5 µM | hit rate 0.26% among 220,000;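 active = inhibition at or above 40%; inactive = inhibition below 40%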
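Assay system: human alpha-thrombin enzyme. Reagent: Boc-VPR-AMC substrate, 15 µM final. Compound dosing: one concentration per compound, 5 µM, with 0.2% DMSO. Incubation: room-temperature reaction. Technique: AMC fluorescence, 355/460 nm. Measure: % inhibition relative to enzyme controls and enzyme-free blanks.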
Tb hexokinase: blocks Trypanosoma brucei hexokinase 1 activity. inhibition, % at 10 µM. hit rate 0.11% among 220,000. recombinant TbHK1, G6PDH-coupled NADH A340;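 active = inhibition of 50% or more in the single-dose primary screen; inactive = inhibition below 50%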
FXIIa inh 1536: blocks human coagulation factor XIIa protease activity. purified FXIIa, Boc-QGR-AMC fluorogenic substrate, 2 h. inhibition, % at 5 µM. hit rate 0.3% among 220,000. AID 800; in the data active = inhibition above about 40%
KLK5 inh: blocks human kallikrein 5 protease activity. Q9Y337. recombinant hK5, fluorogenic AMC substrate cleavage. inhibition, % at 5 µM. hit rate 0.59% among 210,000;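 active = inhibition of 40% or more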
Target sequence (Q9Y337 67-293 limits assumed): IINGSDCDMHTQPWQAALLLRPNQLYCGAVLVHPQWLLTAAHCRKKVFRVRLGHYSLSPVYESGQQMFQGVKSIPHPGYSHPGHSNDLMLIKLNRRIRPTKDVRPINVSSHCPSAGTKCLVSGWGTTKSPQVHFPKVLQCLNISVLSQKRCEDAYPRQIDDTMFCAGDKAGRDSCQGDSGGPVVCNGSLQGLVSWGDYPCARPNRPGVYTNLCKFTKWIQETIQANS
FXIa inh: inhibitors of human coagulation factor XIa | AID 798 | purified FXIa, Boc-Glu-Ala-Arg-AMC fluorogenic substrate | inhibition, % at 5 µM | hit rate 0.14% among 220,000;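 active = inhibition of at least 40%; inactive = inhibition below 40%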;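 note: fluorescence of freed AMC excited at 355 nm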
Large screens that a line does not name were inactive.

O=C(Cc1cnc2ncnn2c1)N1CCc2c([nH]c3ccccc23)C1c1ccccc1F (centres undefined)	none
COc1cc(CCC(=O)OCC(=O)NC(=O)c2ccc(Cl)cc2)cc(OC)c1OC	none
O=C(COC(=O)c1cc(=O)c2ccccc2o1)NC1CCCCC1	FXIa inh 42
CCOC(=O)C1=C(C)NC(=S)NC1/C=C/c1ccccc1 (centres undefined)	none
CC1(C)CC(=O)C(C=Nc2ccc(NC3=C(C#N)C(=O)CC(C)(C)C3)cc2)=C(O)C1	none
c1ccc2oc(-c3ccn[nH]3)cc2c1	none
CCOc1cc(NC(=S)NCC2CCCO2)c(OCC)cc1NC(=O)CC(C)C (centres undefined)	none
COc1ccc(CCC(=O)Nc2ccc(C)c([N+](=O)[O-])c2)cc1	none
O=S(=O)(Nc1ncnc2sc3c(c12)CCC3)c1ccc2ccccc2c1	none
Cc1occc1C(=O)Nc1cc(C(F)(F)F)ccc1Cl	thrombin 1536 50.4
COc1cc(OC)cc(-n2nnnc2SCC(=O)Nc2ccc(C(C)=O)cc2)c1	thrombin 1536 89.2
CCOC(=O)c1c(N)nn(C(C)=O)c1-c1ccccc1	KLK5 inh 86
COc1cc2nc(=S)n3[nH]c(COc4ccccc4C)nc3c2cc1OC	KLK5 inh 45
Cc1cccc(/N=C/c2c(O)[nH]c3ccccc23)n1	none
Cn1cccc1C(=O)Nc1nc(-c2ccccn2)cs1	FXIa inh 46.8
O=c1cc(CO)occ1OCc1cccc(F)c1	KLK5 inh 40
COc1ccc(CCNC(=O)Cn2nnc(-c3cccc(OC)c3OC)n2)cc1OC	none
COc1cc(C(=O)O/N=C2/C=CC(=O)C(C)=C2C)cc(OC)c1OC	none
O=C(N/N=C/c1cccc(F)c1)c1c(O)c2ccccc2[nH]c1=O	thrombin 1536 45.2
Cc1csc(NC(=O)Cc2c[nH]c3ccccc23)n1	FXIIa inh 1536 40.5
CCS(=O)(=O)c1ccc(O)c(NC(=O)Nc2ccc(C(C)(C)C)cc2)c1	none
O=C(O)c1ccc(Cl)c(S(=O)(=O)Nc2cccc(C(=O)Nc3cccc(C(F)(F)F)c3)c2)c1	none
Cc1ccc(N2CC(C(=O)Nc3ccc4c(c3)OCO4)CC2=O)cc1 (centres undefined)	none
Cc1ccccc1N1C(=O)CC(Nc2ccc3c(c2)OCO3)C1=O (centres undefined)	none (no result: FXIIa inh 1536)
CCN(Cc1ccncc1)C(=O)CCc1nnc(CCc2ccc(OC)cc2)o1	none
O=C(O)CCCC(=O)N1CCN(C(c2ccccc2)c2ccccc2)CC1	KLK5 inh 52
CCN(CC)S(=O)(=O)c1ccc(OC)c(NS(=O)(=O)c2ccc(F)cc2)c1	KLK5 inh 42
O=C(Oc1ccc(Br)cc1)c1n[nH]c(=O)c2ccccc12	none
Cc1ccccc1/C=N/NC(=O)CSc1nc2ccccc2o1	none
Cc1ccccc1NC(=O)Nc1ccccc1Br	thrombin 1536 47
C=C(C)COc1ccc(-c2[nH]ncc2Oc2ccccc2OCC)c(O)c1	none
O=C(Nc1ccc(Cl)c(Cl)c1)C1CC(=O)N(c2ccc(Br)cc2)C1 (centres undefined)	thrombin 1536 49.1
CCOc1ccccc1/C=C(/NC(=O)c1ccccc1)C(=O)NCC(=O)O	KLK5 inh 47
Cc1nc(SCC(=O)NC2CCCCC2)[nH]c(=O)c1C	none
CC(=O)NS(=O)(=O)c1ccc(NC(=S)NC(=O)c2ccco2)cc1	FXIIa inh 1536 43
Cc1ccc(C)c(N2CCN(C(=O)CN(C)S(=O)(=O)c3ccc4c(c3)CCC(=O)N4)CC2)c1	KLK5 inh 52.8
CC1CN(c2nnnn2-c2ccccc2)CC(C)O1 (centres undefined)	KLK5 inh 66.6
C=CCc1c(C)[nH]c2c(OC)cccc2c1=S	KLK5 inh 46
COCCn1c(N)c(S(=O)(=O)c2cccs2)c2nc3ccccc3nc21	none
O=C(Nc1ccccc1C(=O)O)c1ccc(Br)c(S(=O)(=O)NCc2ccccc2)c1	none
CC1CN(C(=O)/C(C#N)=C2\N=C(NC(=O)c3ccc(F)cc3)c3ccccc32)CC(C)O1 (centres undefined)	none
O=C1c2cccnc2Oc2ccc(Cl)cc2N1Cc1ccc(F)cc1	KLK5 inh 43.8
CCN(CC)C(=O)CSc1ccccc1N	KLK5 inh 47
CC1(C)CC(=O)C(N=Nc2ccc(Br)cc2)=C(O)C1	FXIIa inh 1536 75
Cc1cccc(C)c1NC(=O)CS(=O)CC(=O)NCC1OCCc2ccccc21 (centres undefined)	none
COC(=O)c1sc2nc(CN3CCN(c4cccc(C(F)(F)F)c4)CC3)[nH]c(=O)c2c1C	none

Source: PubChem (several laboratories)
